Reference: ChEMBL document CHEMBL1131598, “Synthesis and anticonvulsant activity of a new class of 2-[(arylalky)amino]alkanamide derivatives” (J Med Chem, 1998)

Experiments:
Mus musculus [1] = assay: Anticonvulsant potency using the intravenous-BIC (bicuculline) test in mice; assay type: functional
Summary of the method: (§1)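 Male Crl:CD-1(ICR)BR mice (22-24 g) were dosed orally at 5 mL/kg 60 min before bicuculline 0.6 mg/kg, a dose giving tonic extensor convulsions in at least 97% of vehicle-treated mice. Protection from tonic extension was scored for each mouse. ED50 (95% confidence interval) was obtained by probit analysis, with 10-20 animals per dose.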

Mus musculus [2] = species: Mus musculus; assay: Anticonvulsant potency using the maximal electroshock test in mice; assay type: functional
Summary of the method: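 Male mice received intra-aural shocks through clip electrodes (0.7 s, 28 mA, 80 Hz pulse train, 0.4 ms pulses), a stimulus giving hindlimb tonic extension in at least 97% of controls. Compound was given orally 60 min or ip 30 min beforehand, at 5 mL/kg. Protection meant complete suppression of the hindlimb tonic extensor component. ED50 (95% confidence interval) was obtained by probit analysis, with 10-20 animals per dose.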

Mus musculus [3] = species: Mus musculus; assay: Compound was tested for toxicity using neurological impairment measured by rotarod test in mice; assay type: functional
Summary of the method: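 Trained male Crl:CD-1(ICR)BR mice, 22-24 g, dosed orally 60 min before being placed on a 3-cm rod turning at 10 rpm. Mice falling during a 2-min test were counted. Dosing volume 5 mL/kg, 10-20 animals/dose. TD50, the dose making 50% fall, by probit analysis with 95% confidence interval. Some values given as fraction affected at one dose.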

Mus musculus [4] = assay: Compound was tested for anticonvulsant potency using the 3-MPA (3-mercaptopropionic acid) test in mice upon peroral administration; assay type: functional; details: po
Summary of the method: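 Male Crl:CD-1(ICR)BR mice (22-24 g) were dosed orally at 5 mL/kg 60 min before 3-mercaptopropionic acid 60 mg/kg sc, a dose convulsing at least 97% of vehicle-treated mice. The end point was hindlimb tonic extension. ED50 (95% confidence interval) was obtained by probit analysis, with 10-20 animals per dose.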

Mus musculus [5] = assay: Compound was tested for anticonvulsant potency using the STRY (strychnine) test in mice upon peroral administration; assay type: functional; details: po
Mus musculus [6] = assay: Anticonvulsant potency using the PTX (picrotoxin) test in mice by peroral administration; assay type: functional; details: po
Mus musculus [7] = assay: Compound was tested for anticonvulsant potency using the intravenous-BIC (bicuculline) test in mice; compound at 200 mg/kg induced impaired gait, loss of the righting reflex, and impaired breathing; assay type: functional; summary of the method: as §1
Mus musculus [8] = assay: Compound was tested for anticonvulsant potency using the intravenous-BIC (bicuculline) test in mice; 4 out of 20 mice exhibited anticonvulsant activity; assay type: functional
Mus musculus [9] = assay: Compound was tested for anticonvulsant potency using the intravenous-BIC (bicuculline) test in mice; 5 out of 20 mice exhibited anticonvulsant activity; assay type: functional
[10] = Toxicity using neurological impairment measured by rotarod test in mice; details: mouse, in vivo
Summary of the method: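 Trained male Crl:CD-1(ICR)BR mice (22-24 g) were dosed orally at 5 mL/kg 60 min before testing on a 3-cm rod rotating at 10 rpm. Falls during a 2-min period were counted. TD50, the dose making 50% of animals fall, was calculated by probit analysis, with 10-20 animals per dose.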

Mus musculus [11] = assay: Compound was tested for anticonvulsant potency using the intravenous-BIC (bicuculline) test in mice; 7 out of 20 mice exhibited anticonvulsant activity; assay type: functional
Mus musculus [12] = assay: Compound was tested for anticonvulsant potency using the intravenous-BIC (bicuculline) test in mice; 6 out of 20 mice exhibited anticonvulsant activity; assay type: functional
Mus musculus [13] = assay: Compound was tested for anticonvulsant potency using the intravenous-BIC (bicuculline) test in mice; 1 out of 10 mice exhibited anticonvulsant activity; assay type: functional
Mus musculus [14] = assay: Compound was tested for anticonvulsant potency using the intravenous-BIC (bicuculline) test in mice; 3 out of 20 mice exhibited anticonvulsant activity; assay type: functional
Mus musculus [15] = assay: Compound was tested for anticonvulsant potency using the intravenous-BIC (bicuculline) test in mice; 8 out of 20 mice exhibited anticonvulsant activity; assay type: functional

SMILES	ED50 (Mus musculus [1])	ED50 (Mus musculus [2])	TD50 [10]	also measured
CNC(=O)[C@@H](CC(C)C)NCc1ccc(OCc2ccccc2)cc1	192 mg/kg	–	–	–
C[C@@H](NCc1ccc(Oc2ccccc2)cc1)C(N)=O	64 mg/kg	41.5 mg/kg	–	–
CN1C(=O)CN=C(c2ccccc2)c2cc(Cl)ccc21 [DIAZEPAM]	0.29 mg/kg	1.2 mg/kg	–	TD50 (Mus musculus [3]): 6.8 mg/kg; ED50 (Mus musculus [4]): 0.62 mg/kg; ED50 (Mus musculus [5]): 0.58 mg/kg; ED50 (Mus musculus [6]): 0.52 mg/kg
C[C@H](NCc1ccc(OCc2ccccc2Cl)cc1)C(N)=O	–	–	–	ED50 (Mus musculus [7]): 18.4 mg/kg
O=C(O)CNCc1ccc(OCc2cccc(Cl)c2)cc1	–	–	–	ED50 (Mus musculus [8]): > 400 mg/kg
NC(=O)CNc1ccc(OCc2cccc(Cl)c2)cc1	–	–	–	ED50 (Mus musculus [9]): 400 mg/kg
NC(=O)[C@@H](CO)NCc1ccc(OCc2ccccc2)cc1	133 mg/kg	–	–	–
C[C@@H](NCc1ccc(OCc2ccc(F)cc2)cc1)C(N)=O	132 mg/kg	16.3 mg/kg	–	–
CNC(=O)[C@@H](CO)NCc1ccc(OCc2cccc(OC)c2)cc1	109 mg/kg	–	–	–
Nc1nnc(-c2cccc(Cl)c2Cl)c(N)n1 [LAMOTRIGINE]	10.2 mg/kg	2.2 mg/kg	84 mg/kg	ED50 (Mus musculus [4]): > 40 mg/kg; ED50 (Mus musculus [5]): > 40 mg/kg
C[C@H](Nc1ccccc1OCc1ccccc1)C(N)=O	210 mg/kg	–	–	–
NC(=O)CNCc1ccccc1	490 mg/kg	–	–	–
CNC(=O)[C@@H](CO)NCc1ccc(OCc2cccc([N+](=O)[O-])c2)cc1	–	–	–	ED50 (Mus musculus [11]): > 400 mg/kg
CC[C@@H](NCc1ccc(OCc2ccccc2)cc1)C(N)=O	55 mg/kg	7.2 mg/kg	277 mg/kg	–
NC(=O)CNCc1ccc(OCc2cccc(Cl)c2)cc1	107 mg/kg	28.5 mg/kg	–	–
CNC(=O)[C@@H](CO)NCc1ccc(OCc2cccc(C)c2)cc1	41.3 mg/kg	30.6 mg/kg	1250 mg/kg	–
O=C(CNCc1ccc(OCc2cccc(Cl)c2)cc1)OCc1ccccc1	–	–	–	ED50 (Mus musculus [12]): > 400 mg/kg
CNC(=O)[C@@H](CO)NCc1ccc(OCc2cccc(F)c2)cc1	25.1 mg/kg	13 mg/kg	915 mg/kg	ED50 (Mus musculus [4]): 35.6 mg/kg; ED50 (Mus musculus [5]): > 250 mg/kg; ED50 (Mus musculus [6]): 120 mg/kg

SMILES	ED50 (Mus musculus [1])	ED50 (Mus musculus [2])	TD50 [10]	also measured
C[C@@H](NCc1ccc(OCc2cccc(F)c2)cc1)C(N)=O	26.9 mg/kg	8 mg/kg	626 mg/kg	ED50 (Mus musculus [4]): 21.5 mg/kg; ED50 (Mus musculus [5]): 104 mg/kg; ED50 (Mus musculus [6]): 60.6 mg/kg
C[C@@H](NCc1ccc(NC(=O)c2ccccc2)cc1)C(N)=O	–	–	–	ED50 (Mus musculus [13]): > 400 mg/kg
CNC(=O)[C@H](CC(C)C)NCc1ccc(OCc2ccccc2)cc1	–	–	–	ED50 (Mus musculus [9]): > 100 mg/kg
NC(=O)CNCc1ccc(OCc2ccccc2)cc1	68.6 mg/kg	11.5 mg/kg	473 mg/kg	–
C[C@@H](NCc1ccc(OCc2ccccc2F)cc1)C(N)=O	25.8 mg/kg	7 mg/kg	549 mg/kg	–
C[C@@H](NCc1ccc(OCCc2ccccc2)cc1)C(N)=O	24.9 mg/kg	12.2 mg/kg	1120 mg/kg	–
C[C@@H](NCc1ccc(CNc2ccccc2)cc1)C(N)=O	119 mg/kg	–	–	–
C[C@@H](NCc1ccc(NCc2ccccc2)cc1)C(N)=O	9.3 mg/kg	11.5 mg/kg	217 mg/kg	ED50 (Mus musculus [4]): 16.3 mg/kg; ED50 (Mus musculus [5]): 50.3 mg/kg; ED50 (Mus musculus [6]): 37.5 mg/kg
C[C@@H](NCc1ccc(OCCCc2ccccc2)cc1)C(N)=O	19 mg/kg	6.7 mg/kg	584 mg/kg	ED50 (Mus musculus [4]): 16.2 mg/kg; ED50 (Mus musculus [5]): 75.4 mg/kg; ED50 (Mus musculus [6]): 35.4 mg/kg
NC(=O)N1c2ccccc2C=Cc2ccccc21 [CARBAMAZEPINE]	6.7 mg/kg	9.8 mg/kg	106 mg/kg	ED50 (Mus musculus [4]): 20.1 mg/kg; ED50 (Mus musculus [5]): 43.8 mg/kg; ED50 (Mus musculus [6]): 40.6 mg/kg
CCOC(=O)CNCc1ccc(OCc2cccc(Cl)c2)cc1	–	–	–	ED50 (Mus musculus [14]): > 400 mg/kg
NC(=O)CCNCCc1ccc(OCc2cccc(Cl)c2)cc1	–	–	–	ED50 (Mus musculus [15]): > 400 mg/kg
NC(=O)CNCCc1ccc(OCc2cccc(Cl)c2)cc1	192 mg/kg	–	–	–
NC(=O)COCc1ccc(OCc2cccc(Cl)c2)cc1	–	–	–	ED50 (Mus musculus [11]): > 400 mg/kg
CNC(=O)[C@H](NCc1ccc(OCc2ccccc2)cc1)C(C)O (stereo partly drawn)	–	–	–	ED50 (Mus musculus [7]): 21 mg/kg
CNC(=O)[C@@H](CO)NCc1ccc(OCc2ccc(Cl)cc2)cc1	216 mg/kg	–	–	–
C[C@@H](NCc1ccc(OCc2ccco2)cc1)C(N)=O	116 mg/kg	–	–	–
NC(=O)CNCCc1ccccc1	286 mg/kg	–	–	–
